Test results as given in ChEMBL document CHEMBL4219052, “Synthesis and biological evaluation of 6-substituted-5-fluorouridine ProTides” (Bioorg Med Chem, 2018).

What was measured:
SW-620 = assay: Cytotoxicity against human SW620 cells after 72 hrs by MTS assay; format: functional, cell-based; conditions: SW-620, 72 h
How it was run: (§1)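 Commercial screen: tumour cells seeded at 0.5 to 100 x 10³ cells/well the day before dosing, then exposed 72 h to compound in duplicate, 9 serial 3.16-fold dilutions from 198 µM top concentration. MTS added for a further 4 h at 37 °C, absorbance read; IC50 taken as 50% inhibition of viability by curve fitting.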

Chikungunya virus = assay: Antiviral activity against Chikungunya virus infected in African green monkey Vero cells assessed as reduction in virus-induced cytopathic effect pretreated for 1 hr followed by viral infection measured after 3 days by crystal violet staining based assay; format: functional, organism-based
RL = assay: Cytotoxicity against human RL cells after 72 hrs by MTS assay; format: functional, cell-based; how it was run: as §1
MCF7 = assay: Cytotoxicity against human MCF7 cells after 72 hrs by MTS assay; format: functional, cell-based; conditions: MCF7, 72 h; how it was run: as §1
[1] = Cytotoxicity against African green monkey Vero cells measured after 3 days by CelltiterGlo luminescence assay; format: cell-based; conditions: chlorocebus sabaeus
How it was run: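 Vero cells seeded and left overnight; growth medium then replaced by serial compound dilutions, added in triplicate; medium-only wells defined 0% cytotoxicity. On day 3 cells were lysed and ATP content measured by luciferase luminescence (CellTiter-Glo); CC50 obtained from a 4-PL curve fit.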

[2] = Cytotoxicity against human Hs445 cells after 72 hrs by MTS assay; format: functional, cell-based; conditions: Hs 445, 72 h; how it was run: as §1
HEL 92.1.7 = assay: Cytotoxicity against human HEL 92.1.7 cells after 72 hrs by MTS assay; format: functional, cell-based; conditions: HEL 92.1.7, 72 h; how it was run: as §1
MIA PaCa-2 = assay: Cytotoxicity against human MIAPaCa2 cells after 72 hrs by MTS assay; format: functional, cell-based; conditions: MIA PaCa-2, 72 h; how it was run: as §1
MV4-11 = assay: Cytotoxicity against human MV411 cells after 72 hrs by MTS assay; format: functional, cell-based; conditions: MV4-11, 72 h; how it was run: as §1
[3] = biological target: Orotidine 5'-phosphate decarboxylase (Methanobacterium thermoautotrophicum, UniProt O26232); assay: Inhibition of Methanobacterium thermoautotrophicum ODCase; parameters: species or system Methanothermobacter thermautotrophicus
[4] = biological target: T1, Orotidine 5'-phosphate decarboxylase (Saccharomyces cerevisiae S288c, UniProt P03962); assay: Inhibition of yeast ODCase
T1 sequence (P03962 whole entry): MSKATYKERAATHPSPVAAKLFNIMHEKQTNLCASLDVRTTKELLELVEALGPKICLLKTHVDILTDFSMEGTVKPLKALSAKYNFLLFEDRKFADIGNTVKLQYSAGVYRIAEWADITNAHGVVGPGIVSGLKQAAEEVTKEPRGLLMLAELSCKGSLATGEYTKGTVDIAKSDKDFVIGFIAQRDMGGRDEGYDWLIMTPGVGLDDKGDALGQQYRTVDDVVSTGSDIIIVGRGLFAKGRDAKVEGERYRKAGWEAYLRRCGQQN

[5] = biological target: T2, Uridine 5'-monophosphate synthase (Homo sapiens, UniProt P11172); assay: Inhibition of human ODCase
T2 sequence (P11172 whole entry): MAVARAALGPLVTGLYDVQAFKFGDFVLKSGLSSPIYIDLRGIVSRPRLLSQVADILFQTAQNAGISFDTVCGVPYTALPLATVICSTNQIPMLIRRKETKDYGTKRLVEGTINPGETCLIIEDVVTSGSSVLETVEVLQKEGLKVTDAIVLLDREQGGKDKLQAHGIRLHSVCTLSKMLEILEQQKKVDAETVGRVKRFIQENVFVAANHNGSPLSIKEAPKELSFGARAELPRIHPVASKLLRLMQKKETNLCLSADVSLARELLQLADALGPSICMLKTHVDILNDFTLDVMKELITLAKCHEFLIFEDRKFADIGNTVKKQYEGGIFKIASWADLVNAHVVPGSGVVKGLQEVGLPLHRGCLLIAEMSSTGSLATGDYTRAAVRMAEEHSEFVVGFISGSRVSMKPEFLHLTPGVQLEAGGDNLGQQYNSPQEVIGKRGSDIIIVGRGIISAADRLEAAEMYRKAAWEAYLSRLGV

Chain of Orotidine 5'-phosphate decarboxylase (Methanobacterium thermoautotrophicum, UniProt O26232) (O26232 whole entry): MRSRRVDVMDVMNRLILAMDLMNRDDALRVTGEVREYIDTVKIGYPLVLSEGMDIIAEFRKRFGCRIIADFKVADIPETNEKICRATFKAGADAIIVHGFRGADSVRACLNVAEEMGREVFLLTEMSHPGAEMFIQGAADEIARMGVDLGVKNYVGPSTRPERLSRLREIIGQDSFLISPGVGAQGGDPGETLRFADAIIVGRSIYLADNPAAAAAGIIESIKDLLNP

Compound	IC50 (SW-620) [µM]	EC50 (Chikungunya virus) [µM]	IC50 (RL) [µM]	IC50 (MCF7) [µM]	CC50 at 72 h [1] [µM]	IC50 [2] [µM]	IC50 (HEL 92.1.7) [µM]	IC50 (MIA PaCa-2) [µM]	IC50 (MV4-11) [µM]	Ki [3] [µM]	Ki [4] [µM]	Ki [5] [µM]
CCc1c(F)c(=O)[nH]c(=O)n1[C@@H]1O[C@H](COP(=O)(N[C@@H](C)C(=O)OCc2ccccc2)Oc2cccc3ccccc23)[C@@H](O)[C@H]1O (stereo not given in full)	12	> 50	27	> 50	53.1	10	> 50					
C[C@H](NP(=O)(OC[C@H]1O[C@@H](n2c(N=[N+]=[N-])c(F)c(=O)[nH]c2=O)[C@H](O)[C@@H]1O)Oc1cccc2ccccc12)C(=O)OCc1ccccc1 (stereo not given in full)	28	> 200	12	44	81.8	15	29	27	6.3			
C[C@H](NP(=O)(OC[C@H]1O[C@@H](n2c(N=[N+]=[N-])c(F)c(=O)[nH]c2=O)[C@H](O)[C@@H]1O)Oc1ccccc1)C(=O)OCc1ccccc1 (stereo not given in full)	13		21	20		23	17	22	8			
CCOC(=O)[C@H](C)NP(=O)(OC[C@H]1O[C@@H](n2c(N=[N+]=[N-])c(F)c(=O)[nH]c2=O)[C@H](O)[C@@H]1O)Oc1ccccc1 (stereo not given in full)	> 50		> 50	> 50		44	> 50	> 50	> 50			
C[C@H](NP(=O)(OC[C@H]1O[C@@H](n2c(I)c(F)c(=O)[nH]c2=O)[C@H](O)[C@@H]1O)Oc1cccc2ccccc12)C(=O)OCc1ccccc1 (stereo not given in full)	0.52		0.4	3.93		0.71	0.4	0.63	0.08			
Cc1c(F)c(=O)[nH]c(=O)n1[C@@H]1O[C@H](CO)[C@@H](O)[C@H]1O	8.5	> 200	16	5.4	9.04	7	14	12	2			
O=c1[nH]c(=O)n([C@@H]2O[C@H](CO)[C@@H](O)[C@H]2O)c(I)c1F	0.5		0.1	0.67		0.38	0.1	0.02	0.04			
CCc1c(F)c(=O)[nH]c(=O)n1[C@@H]1O[C@H](CO)[C@@H](O)[C@H]1O	> 50	> 200	> 50	> 50	> 200	> 50	> 50					
[N-]=[N+]=Nc1c(F)c(=O)[nH]c(=O)n1[C@@H]1O[C@H](CO)[C@@H](O)[C@H]1O	8	> 200	10	6	47	14	10	11	6.6			
O=c1cnn([C@@H]2O[C@H](CO)[C@@H](O)[C@H]2O)c(=O)[nH]1 [6-AZAURIDINE]		0.468			> 10					11	0.064	
NC(=O)c1[nH]nc([C@@H]2O[C@H](CO)[C@@H](O)[C@H]2O)c1O [PYRAZOFURIN]										6.2		0.017
